Experimental data taken from ChEMBL document CHEMBL1144503, “Structure determination of inonotsuoxides A and B and in vivo anti-tumor promoting activity of inotodiol from the sclerotia of Inonotus obliquus” (Bioorg Med Chem, 2007).

Tests used:
[1] = test system: Raji; test: Cell viability in Raji cells at 1000 mol ratio/TPA relative to control; assay type: functional, Homo sapiens
Method in brief: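 Raji cells under the EBV-EA induction conditions (n-butyric acid 4 mmol plus TPA 32 pmol, 48 h, 37 C), with test compound added in DMSO at 1000 mol ratio to TPA. Viability was assayed by Trypan blue staining and reported as a percentage.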

[2] = test system: Human gammaherpesvirus 4; test: Inhibition of TPA-induced EBV-EA activation in Raji cells at 500 mol ratio/TPA relative to control; values are per cent of control
[3] = test system: Human gammaherpesvirus 4; test: Inhibition of TPA-induced EBV-EA activation in Raji cells at 10 mol ratio/TPA relative to control; values are per cent of control
[4] = test system: Human gammaherpesvirus 4; test: Inhibition of TPA-induced EBV-EA activation in Raji cells at 100 mol ratio/TPA relative to control; values are per cent of control
[5] = test system: Human gammaherpesvirus 4; test: Inhibition of TPA-induced EBV-EA activation in Raji cells at 1000 mol ratio/TPA relative to control; values are per cent of control
[6] = species on record: Mus musculus; test: Suppression of DMBA/TPA-induced papilloma-formation in ICR mouse within 10 week; assay type: functional
[7] = species on record: Mus musculus; test: Toxicity in ICR mouse with DMBA/TPA-induced papilloma; assay type: organism-based; conditions: in vivo
Method in brief: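 Specific pathogen-free female ICR mice, 6 weeks old, in three groups of 15. Shaved backs were initiated topically with DMBA (390 nmol) in 0.1 ml acetone. From one week later, TPA (1.7 nmol) in 0.1 ml acetone was applied to the skin twice weekly. Treated groups also received 85 nmol of test agent with TPA. Mice were followed to week 20.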

[8] = species on record: Mus musculus; test: Suppression of DMBA/TPA-induced papilloma-formation in ICR mouse at 85 nmol within 10 week; assay type: functional

Row | SMILES | Activity [1] [%] | level, % of control [2] [%] | level, % of control [3] [%] | level, % of control [4] [%] | level, % of control [5] [%] | Activity [6] [%] | Activity [7] | Activity [8] [%]
1 | CC(C)=CCC[C@@H](C)[C@H]1CC[C@@]2(C)C3=C(CC[C@]12C)[C@@]1(C)CC[C@H](O)C(C)(C)[C@@H]1CC3 [LANOSTEROL] | 70 | 44.7 | 96.3 | 74.3 | 4.9 |  |  | 
2 | CC(C)=CCC[C@@H](C(=O)O)[C@H]1CC[C@@]2(C)C3=C(CC[C@]12C)[C@@]1(C)CC[C@H](O)C(C)(C)[C@@H]1CC3 [TRAMETENOLIC ACID] | 70 | 45 | 98.6 | 75.4 | 9.2 |  |  | 
3 | CC(=O)O[C@H]1C[C@H]([C@@H](C)[C@H]2CC[C@@]3(C)C4=C(CC[C@]23C)[C@@]2(C)CC[C@H](OC(C)=O)C(C)(C)[C@@H]2CC4)OC1(C)C | 70 |  |  |  |  |  |  | 
4 | CC(C)=CC[C@@H](O)[C@@H](C)[C@H]1CC[C@@]2(C)C3=C(CC[C@]12C)[C@@]1(C)CC[C@H](O)C(C)(C)[C@@H]1CC3 [INOTODIOL] | 70 | 37.6 | 93.1 | 66.1 | 2.4 | <30 | Non-toxic | 
5 | CC(=O)O[C@H]1CC[C@]2(C)C3=C(CC[C@H]2C1(C)C)[C@]1(C)CC[C@H]([C@@H](CCC=C(C)C)C(=O)O)[C@@]1(C)CC3 [ACETYL TRAMETENOLIC ACID] | 70 | 47.8 | 100 | 79 | 12.7 |  |  | 
6 | CC1(C)CC[C@]2(C(=O)O)CC[C@]3(C)C(=CC[C@@H]4[C@@]5(C)CC[C@H](O)C(C)(C)[C@@H]5CC[C@]43C)[C@@H]2C1 [OLEANOLIC_ACID] |  |  |  |  |  |  | Non-toxic | <30
7 | C[C@@H]([C@H]1CC[C@@]2(C)C3=C(CC[C@]12C)[C@@]1(C)CC[C@H](O)C(C)(C)[C@@H]1CC3)[C@H]1C[C@H](O)C(C)(C)O1 [INONOTSUOXIDE A] | 70 | 42 | 94.3 | 71.3 | 6.3 |  |  | 
